According to ChEMBL document CHEMBL2021901, “Antibacterial acylphloroglucinols from Hypericum olympicum” (2012):
≈ marks a conversion by molar mass, not a printed value.

Tests used:
Staphylococcus aureus [1] = test: Antibacterial activity against Staphylococcus aureus RN4220 overexpressing MsrA macrolide efflux protein after 24 hrs; assay type: functional; conditions: RN4220, 24 h
How it was run: (§1)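 Strains grown on nutrient agar for 24 h at 37 °C before testing. Broth microdilution MIC used an inoculum of 5 × 10⁵ CFU, prepared in normal saline (9 g/L) against a 0.5 McFarland standard. Plates were incubated at 37 °C, then MTT (5 mg/mL methanolic stock) was added for 20 min. Growth was scored by colour change.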

[2] = tested on: Mycolicibacterium smegmatis; test: Antimycobacterial activity against Mycobacterium smegmatis MC2 2700 expressing Mycobacterium tuberculosis fatty acid synthase 1 gene after 72 hrs by MTT assay; assay type: functional; conditions: MC2 2700, 72 h
How it was run: (§2)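 Mycobacteria were grown on Columbia agar with 7% defibrinated horse blood, subcultured, and incubated 72 h at 37 °C before the assay. Broth microdilution MIC used an inoculum of 5 × 10⁵ CFU in normal saline, set against a 0.5 McFarland standard. Plates were incubated at 37 °C, then MTT (5 mg/mL methanolic stock) was added for 20 min. Growth was read by colour change.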

[3] = tested on: Mycolicibacterium smegmatis; test: Antimycobacterial activity against Mycobacterium smegmatis ATCC 14468 after 72 hrs by MTT assay; assay type: functional; conditions: ATCC 14468, 72 h; how it was run: as §2
[4] = tested on: Mycolicibacterium fortuitum; test: Antimycobacterial activity against Mycobacterium fortuitum ATCC 6841 after 72 hrs by MTT assay; assay type: functional; conditions: ATCC 6841, 72 h
How it was run: (§3)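 Mycobacterium strains were subcultured on Columbia agar with 7% defibrinated horse blood at 37 °C for 72 h before assay. The inoculum was 5 × 10⁵ CFU in normal saline (9 g/L), set against a 0.5 McFarland standard. Microtiter plates were incubated at 37 °C. MIC was read after adding MTT (5 mg/mL methanolic stock) for 20 min, with growth shown by colour change.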

Mycolicibacterium phlei = test: Antimycobacterial activity against Mycobacterium phlei ATCC 11758 after 72 hrs by MTT assay; assay type: functional; conditions: ATCC 11758, 72 h; how it was run: as §3
Staphylococcus aureus [5] = test: Antibacterial activity against Staphylococcus aureus SA-1199B overexpressing NorA MDR efflux pump after 24 hrs; assay type: functional; how it was run: as §1
Staphylococcus aureus [6] = test: Antibacterial activity against Staphylococcus aureus ATCC 25923 after 24 hrs; assay type: functional; conditions: ATCC 25923, 24 h; how it was run: as §1
Pseudomonas aeruginosa [7] = test: […] activity against Pseudomonas aeruginosa K767 after 24 hrs; assay type: functional; conditions: K767, 24 h; how it was run: as §1
Pseudomonas aeruginosa [8] = test: […] activity against Pseudomonas aeruginosa K1119 after 24 hrs; assay type: functional; conditions: K1119, 24 h; how it was run: as §1
Salmonella typhimurium [9] = test: […] activity against Salmonella enterica serovar Typhimurium L10 after 24 hrs; assay type: functional, Salmonella enterica subsp. enterica serovar Typhimurium; conditions: L10, 24 h
How it was run: (§4)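 The microdilution inoculum was 5 × 10⁵ CFU in normal saline (9 g/L), matched to a 0.5 McFarland standard. Plates were incubated at 37 °C. MTT (5 mg/mL methanolic stock) was added for 20 min, and colour change indicated growth for the MIC readout.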

Salmonella typhimurium [10] = test: […] activity against Salmonella enterica serovar Typhimurium L354 after 24 hrs; assay type: functional, Salmonella enterica subsp. enterica serovar Typhimurium; conditions: L354, 24 h; how it was run: as §4
Staphylococcus aureus [11] = test: Antibacterial activity against Staphylococcus aureus EMRSA-15 after 24 hrs; assay type: functional; conditions: EMRSA-15, 24 h; how it was run: as §1
Staphylococcus aureus [12] = test: Antibacterial activity against Staphylococcus aureus XU212 overexpressing TetK tetracycline efflux pump after 24 hrs; assay type: functional; conditions: XU212, 24 h; how it was run: as §1
Staphylococcus aureus [13] = test: Antibacterial activity against Staphylococcus aureus EMRSA-16 after 24 hrs; assay type: functional; conditions: EMRSA-16, 24 h; how it was run: as §1

| SMILES | MIC (Staphylococcus aureus [1]) | MIC [2] [µM] | MIC [3] [µM] | MIC [4] [µM] | MIC (Mycolicibacterium phlei) [µM] | MIC (Staphylococcus aureus [5]) | MIC (Staphylococcus aureus [6]) | MIC (Pseudomonas aeruginosa [7]) [µM] | MIC (Pseudomonas aeruginosa [8]) [µM] | MIC (Salmonella typhimurium [9]) [µM] | MIC (Salmonella typhimurium [10]) [µM] | MIC (Staphylococcus aureus [11]) | MIC (Staphylococcus aureus [12]) | MIC (Staphylococcus aureus [13]) |
| --- | --- | --- | --- | --- | --- | --- | --- | --- | --- | --- | --- | --- | --- | --- |
| CC[C@H]1OC(=O)[C@H](C)[C@@H](O[C@H]2C[C@@](C)(OC)[C@@H](O)[C@H](C)O2)[C@H](C)[C@@H](O[C@@H]2O[C@H](C)C[C@H](N(C)C)[C@H]2O)[C@](C)(O)C[C@@H](C)C(=O)[C@H](C)[C@@H](O)[C@]1(C)O [ERYTHROMYCIN] | 349 µM |  |  |  |  |  |  |  |  |  |  |  |  |  |
| CC[C@@H](CO)NCCN[C@@H](CC)CO [ETHAMBUTOL] |  | 2.4 (≈ 0.49 µg/mL) | 2.4 (≈ 0.49 µg/mL) | 2.4 (≈ 0.49 µg/mL) | 2.4 (≈ 0.49 µg/mL) |  |  |  |  |  |  |  |  |  |
| NNC(=O)c1ccncc1 [ISONIAZID] |  | 14.6 (≈ 2 µg/mL) | 14.6 (≈ 2 µg/mL) | 29.2 (≈ 4 µg/mL) | 14.6 (≈ 2 µg/mL) |  |  |  |  |  |  |  |  |  |
| CCn1cc(C(=O)O)c(=O)c2cc(F)c(N3CCNCC3)cc21 [NORFLOXACIN] |  |  |  |  |  | 100 µM | 3.1 µM | 6.2 (≈ 1.98 µg/mL) | 6.2 (≈ 1.98 µg/mL) |  |  |  |  |  |
| CC[C@H](C)C(=O)c1c(O)cc(O)cc1OC/C=C(\C)CCC=C(C)C [OLYMPICIN A] | 2.9 µM | 11.6 (≈ 4.02 µg/mL) | 11.6 (≈ 4.02 µg/mL) | 23.2 (≈ 8.04 µg/mL) | 11.6 (≈ 4.02 µg/mL) | 2.9 µM | 2.9 µM | > 1000 | > 1000 | > 1000 | > 1000 | 1.45 µM | 2.9 µM | 2.9 µM |
| CC[C@H](C)C(=O)c1c(O)cc(O)cc1OC/C=C(\C)C/C=C/C(C)(C)O [OLYMPICIN B] | 64 µg/mL |  |  |  |  | 64 µg/mL | 64 µg/mL |  |  |  |  | 64 µg/mL | 64 µg/mL | 64 µg/mL |
| C=C(C)C(O)CC/C(C)=C/COc1cc(O)cc(O)c1C(=O)C(C)CC (stereo unspecified) [OLYMPICIN C] | 64 µg/mL |  |  |  |  | 64 µg/mL | 64 µg/mL |  |  |  |  | 64 µg/mL | 64 µg/mL | 64 µg/mL |
| C=C(C)C(CC/C(C)=C/COc1cc(O)cc(O)c1C(=O)C(C)CC)OO (stereo unspecified) [OLYMPICIN D] | 64 µg/mL |  |  |  |  | 64 µg/mL | 64 µg/mL |  |  |  |  | 64 µg/mL | 64 µg/mL | 64 µg/mL |
| CCC(C)C(=O)c1c(O)cc(O)cc1OC/C=C(\C)CCC1OC1(C)C (stereo unspecified) [OLYMPICIN E] | 64 µg/mL |  |  |  |  | 64 µg/mL | 64 µg/mL |  |  |  |  | 64 µg/mL | 64 µg/mL | 64 µg/mL |
| Cc1onc(-c2ccccc2)c1C(=O)N[C@@H]1C(=O)N2[C@@H]1SC(C)(C)[C@@H]2C(=O)O [OXACILLIN] |  |  |  |  |  |  |  |  |  |  |  | 79 µM |  | 1280 µM |
| CN(C)[C@@H]1C(O)=C(C(N)=O)C(=O)[C@@]2(O)C(O)=C3C(=O)c4c(O)cccc4[C@@](C)(O)[C@H]3C[C@@H]12 [TETRACYCLINE] |  |  |  |  |  |  |  |  |  | 2.3 (≈ 1.02 µg/mL) | 2.3 (≈ 1.02 µg/mL) |  | 288 µM |  |
